Hits are enriched below; roughly 2.6% of the tested compounds scored in any of these assays.
DENV2 CPE = inhibitors of DENV2 cytopathic effect | DENV2-infected cells, cytopathic effect rescue, plate reader | CPE inhibition, % at 9.99 µM | hit rate 1.7% among 350,000 | AID 651640; in the data active = CPE inhibition above about 20%, passing the limit was not always enough; inconclusive = no clear call, values can overlap the other calls; tested in BHK-21 cells
CFTR F508del cor = CFTR F508del correction in bronchial cells. CFBE cells, YFP halide quenching; stimulated with forskolin plus potentiator P3; % fluorescence drop versus neutral controls. activity (quench increase), % at 7.58 µM. hit rate 0.36% among 350,000. AID 720511;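 active = mean added fluorescence quench of at least 8% versus neutral control, with both replicates also reaching 8%; inconclusive = only one of the mean or replicate conditions met; inactive = mean below 8% and not both replicates reaching 8%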;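 also: cells transiently co-express mutant CFTR-F508del with the halide-sensitive YFP; corrector assay measuring rescue of mutant channel to the surface after 24 h compound exposure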
ERAP1 inh = inhibitors of human ERAP1 aminopeptidase | Q9NZ08 | recombinant ERAP1, Leu-AMC fluorescence, 60 min | inhibition, % at 10.7 µM | hit rate 0.15% among 340,000 | AID 652197;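 active = mean replicate inhibition of at least 30%, or all replicates individually reaching that 30% level; inactive = mean below 30% and not every replicate reaching it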
Target sequence (Q9NZ08 whole entry, looked up): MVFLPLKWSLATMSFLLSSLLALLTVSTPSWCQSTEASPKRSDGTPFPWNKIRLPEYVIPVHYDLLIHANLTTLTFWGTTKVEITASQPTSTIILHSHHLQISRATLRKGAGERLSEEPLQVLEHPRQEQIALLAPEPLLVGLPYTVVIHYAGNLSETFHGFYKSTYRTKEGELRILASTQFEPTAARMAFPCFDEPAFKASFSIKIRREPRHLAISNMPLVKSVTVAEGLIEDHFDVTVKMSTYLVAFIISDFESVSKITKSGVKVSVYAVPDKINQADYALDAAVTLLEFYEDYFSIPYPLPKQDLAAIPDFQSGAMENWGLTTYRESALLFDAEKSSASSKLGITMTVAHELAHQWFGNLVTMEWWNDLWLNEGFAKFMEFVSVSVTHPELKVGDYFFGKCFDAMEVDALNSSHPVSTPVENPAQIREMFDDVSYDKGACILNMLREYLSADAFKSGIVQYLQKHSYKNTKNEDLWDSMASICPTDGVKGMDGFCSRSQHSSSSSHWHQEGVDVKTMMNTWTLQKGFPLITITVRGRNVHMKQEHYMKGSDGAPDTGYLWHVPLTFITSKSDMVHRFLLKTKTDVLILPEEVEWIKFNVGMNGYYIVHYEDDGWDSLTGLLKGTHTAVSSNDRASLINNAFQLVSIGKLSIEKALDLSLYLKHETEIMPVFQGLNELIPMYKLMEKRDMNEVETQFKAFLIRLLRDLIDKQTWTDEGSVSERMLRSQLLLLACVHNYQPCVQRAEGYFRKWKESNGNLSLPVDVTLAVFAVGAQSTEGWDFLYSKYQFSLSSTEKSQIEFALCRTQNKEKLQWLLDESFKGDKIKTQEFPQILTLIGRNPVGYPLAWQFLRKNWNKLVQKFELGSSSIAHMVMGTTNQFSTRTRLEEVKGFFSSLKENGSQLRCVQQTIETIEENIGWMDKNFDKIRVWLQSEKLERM
E-selectin induc = E-selectin induction on HUVECs; hit rate 0.37% among 260,000; AID 686992; P16581; HUVEC E-selectin immunofluorescence imaging; normalized: neutral wells 0, TNF-alpha wells 100; activation, % at 7.58 µM;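 active = mean E-selectin-positive cell signal at least 10% of the positive control, reached in at least 60% of replicates, without over 20% cell loss; inconclusive = no rule given, readout overlaps actives, possibly toxicity-flagged; inactive = the rest, including those meeting only one limit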
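Assay system: HUVEC primary endothelial cells. Input: 3,000 HUVEC seeded per well. Doses: one compound dose added by pin transfer. Read-out basis: % PE-positive cells. Benchmarks: TNF-alpha high, DMSO low. Detection: immunofluorescence imaging. Buffer or medium: EGM-2, gelatin.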
INS-1E GSIS act = primary screen for activators of insulin secretion dependent on glucose, INS-1E cells, GLuc reporter luminescence. activation, % at 16.6 µM. INS-1E GLuc reporter insulin secretion, 2-3 h. AID 743287. hit rate 0.61% among 370,000;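 active = lowest replicate activation of at least 40%, so every replicate reaches that level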
miR122 inh = miR-122 inhibition in Huh7 cells; Huh7 miR-122 Renilla luciferase sensor, 48 h; neutral wells = 0, positive control = 100; activation (reporter increase), % at 12.5 µM; hit rate 0.3% among 340,000;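 active = mean replicate activation score at least 90 and every replicate individually at or above 90; inconclusive = only one of the two criteria met; inactive = neither criterion met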;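 also: higher luciferase means less miR-122 activity so hits act as miR-122 inhibitors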
Each line names hits and unclear results; the compound was inactive in the other large screens; [ ] = another dose, or the depositor's remark.

Cc1c2c(n3c(nc4ccccc43)c1C#N)N(CCN(C)C)CC2	ERAP1 inh 31.2 (no result: miR122 inh)
Cc1ccc(-c2ccc(C3[C@@H]4CN(S(=O)(=O)c5ccccc5)C[C@H]3N4)cc2)cc1 (stereo partly specified)	none (no result: miR122 inh)
CO[C@@H]1CN(C)C(=O)c2cc(NS(C)(=O)=O)ccc2OC[C@H](C)N(Cc2cocn2)C[C@H]1C	none (no result: miR122 inh)
COc1ccc(-c2ccc3c(c2)[C@H]2[C@H](CCN2S(=O)(=O)c2ccccc2C)[C@H](CO)N3)cc1	none (no result: DENV2 CPE, ERAP1 inh)
Oc1cc(NCc2ccc(F)cc2)cc2cccnc12	none (no result: INS-1E GSIS act)
COc1ccc(COc2cc(-c3cccc(OC)c3)nc3ccc(NC(=O)c4ccc(OC)cc4)cc23)cc1	CFTR F508del cor 8.2 (no result: ERAP1 inh, miR122 inh)
CC(C)c1cn(CC[C@H]2CC[C@@H](NS(=O)(=O)c3ccccc3)[C@@H](CO)O2)nn1	none (no result: miR122 inh)
O=C(NC1CCCCC1)c1cc(C2CC2)nn1-c1ccccc1	CFTR F508del cor 22
Cc1noc(C)c1S(=O)(=O)Nc1ccc2c(c1)C(=O)N([C@H](C)CO)C[C@@H](C)[C@H](CN(C)C(=O)c1ccccc1)OCCCC[C@@H](C)O2	none
Cc1ccc(NC(=S)Nc2cc(-c3ccccc3)[nH]n2)cc1Cl	none
CCOC(=O)C1=CN(Cc2cccc(I)c2)S(=O)(=O)N(C)C1C (stereo unspecified)	CFTR F508del cor 12 (no result: E-selectin induc, miR122 inh)
CCCNC(=O)Nc1ccc2c(c1)C(=O)N(C)C[C@H](OC)[C@@H](C)CN(S(C)(=O)=O)[C@@H](C)CO2	none (no result: miR122 inh)
C[C@]12C(=O)N(c3ccccc3)C(=O)N1[C@H]1c3ccccc3OC[C@@H]1[C@H]2c1ccccc1	none
c1ccc(OCCOCCOc2ccccc2)cc1	none (no result: DENV2 CPE, INS-1E GSIS act)
COc1ccc(NS(=O)(=O)c2cc3c(cc2C)N(C)CCO3)cc1	miR122 inh 95 (no result: E-selectin induc)
O=C(CN1CCOCC1)Nc1ccc(Cl)c(Cl)c1	none (no result: DENV2 CPE, CFTR F508del cor, E-selectin induc, miR122 inh)
Fc1ccc(NC(=S)N/N=C/c2ccc(F)c(F)c2)cc1	none (no result: miR122 inh)
C[C@@H]1CN([C@H](C)CO)C(=O)Cc2cc(NC(=O)Nc3cccc4ccccc34)ccc2O[C@H]1CN(C)Cc1ccncc1	none (no result: E-selectin induc)
COc1ccc(S(=O)(=O)Nc2ccc3c(c2)C(=O)N([C@@H](C)CO)C[C@@H](C)[C@H](CN(C)C(=O)Nc2cccc4ccccc24)OCCCC[C@@H](C)O3)cc1	none (no result: ERAP1 inh)
CN(C)CCN1CCN(C(c2ccnc3ccccc23)c2nnnn2-c2ccc3c(c2)OCCO3)CC1 (stereo unspecified)	DENV2 CPE 22 (no result: miR122 inh)
C=CCn1cnc2scc(-c3ccc(OC)cc3)c2c1=O	INS-1E GSIS act 61 (no result: E-selectin induc)
CCCNC(=O)Nc1ccc2c(c1)OC[C@@H](C)N(S(C)(=O)=O)C[C@@H](C)[C@H](OC)CN(C)C2=O	DENV2 CPE 43 (no result: miR122 inh)
CN(C)CC#Cc1ccc([C@H]2[C@@H](CO)N(C(=O)C3CC3)[C@H]2C#N)cc1	DENV2 CPE 32 (no result: miR122 inh)
COc1ccc(C(=O)/C=C/c2ccc(N(C)C)cc2)c(OC)c1	CFTR F508del cor 18, miR122 inh 212 (no result: E-selectin induc)
CC(C)NC(=O)Nc1ccc2c(c1)C(=O)N(C)C[C@@H](C)[C@H](CN(C)C(=O)NC(C)C)O2	none (no result: DENV2 CPE, CFTR F508del cor, ERAP1 inh, E-selectin induc, miR122 inh)
C[C@H](CO)N1C[C@H](C)[C@@H](CN(C)Cc2cccc3c2OCCCO3)OCc2cnnn2CCCC1=O	none
COc1ccc(-c2cc(-c3ccco3)[nH]c(=O)c2C#N)cc1OC	INS-1E GSIS act 52 (no result: E-selectin induc)
CCc1cc(Cn2nc(-c3ccccc3)cc2C(=O)NCc2ccc(C)cc2)on1	DENV2 CPE 111
O=C1c2cccnc2C(Nc2ccc(F)c(Cl)c2)N1Cc1cccs1 (stereo unspecified)	INS-1E GSIS act 66 (no result: E-selectin induc)

Compound activity (PubChem BioAssay)
